Data reported in ChEMBL document CHEMBL1687926, “14-Aminocamptothecins: their synthesis, preclinical activity, and potential use for cancer treatment” (J Med Chem, 2011).
pIC50: −log10 of the molar value.

Columns and labels:
NCI-H460 [1] = assay: Cytotoxicity against human H460 cells after 72 hrs by alamar blue assay; format: functional, cell-based
Method in brief: (§1)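 Cells seeded at 4 × 10³ per well and grown 24 h. Compounds dissolved in DMSO and diluted in medium to final concentrations, then incubated 72 h at 37 °C, 5% CO₂. Viable cells read by AlamarBlue; IC₅₀ taken as the concentration giving 50% growth inhibition.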

[2] = Ratio of IC50 for mouse bone marrow cell to IC50 for human bone marrow cell; format: cell-based; settings: bone marrow cells
Method in brief: (§2)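 CFU-GM colony assay in triplicate at 2 × 10⁴ cells per culture, using thawed normal human bone marrow or fresh mouse femoral marrow. Colonies were scored after 16-18 days. The IC50 or IC90 from each species gave the mouse/human ratio.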

Malme-3M = assay: Cytotoxicity against human MALME-3M cells after 72 hrs by alamar blue assay; format: functional, cell-based; method in brief: as §1
SK-MEL-2 = assay: Cytotoxicity against human SK-MEL-2 cells after 72 hrs by alamar blue assay; format: functional, cell-based; settings: SK-MEL-2, 72 h; method in brief: as §1
[3] = Cytotoxicity against human MES-SA/Dx5 cells overexpressing MDR1 after 72 hrs by alamar blue assay; format: functional, cell-based; settings: MES-SA/Dx5, 72 h; method in brief: as §1
[4] = Cmax in CD-1 mouse brain at 50 mg/kg, ip by LC/MS/MS analysis; format: ADME, organism-based; set-up: dose 50 mg/kg, route intraperitoneal
Method in brief: (§3)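 CD-1 mice (~25 g) given 50 mg/kg ip in 5% DMSO/5% Tween 80 in water; three mice per time point, sampled up to 480 min. Blood taken by cardiac puncture into EDTA, then whole brain excised and homogenized in water. Proteins precipitated with ice-cold acetonitrile containing propranolol internal standard; supernatant analysed by HPLC/MS/MS.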

DU-145 = assay: Cytotoxicity against human DU145 cells after 72 hrs by alamar blue assay; format: functional, cell-based; settings: DU-145, 72 h; method in brief: as §1
IGROV-1 = assay: Cytotoxicity against human IGROV1 cells after 72 hrs by alamar blue assay; format: functional, cell-based; settings: IGROV-1, 72 h; method in brief: as §1
[5] = Cmax in CD-1 mouse plasma at 50 mg/kg, ip by LC/MS/MS analysis; format: ADME, organism-based; set-up: dose 50 mg/kg, route intraperitoneal; method in brief: as §3
Mus musculus = assay: Toxicity in nu/nu mouse assessed as body weight loss at 30 mg/kg, po QD for 5 days followed by 2 days without treatment for 2 weeks; format: organism-based; set-up: dose 30 mg/kg, route oral; settings: in vivo
Method in brief: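 Female nude (nu/nu) mice (males for prostate model) bearing sc xenografts, dosing started at 100-150 mm³, 10/group. Oral gavage in 5% DMSO/5% Tween 80/1% CMC in water, QD 5 days on/2 off per cycle, 2 or 4 cycles. Body weight recorded twice weekly; maximum loss reported.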

NCI-H460 [6] = assay: Ratio IC50 for human H460 cells after 72 hrs in presence of 40 mg/ml HSA to IC50 for human H460 cells after 72 hrs; format: functional
Method in brief: (§4)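 H460 cells seeded at 4 × 10³ per well and grown 24 h. Compounds then cocultured with cells for 72 h at 37 °C, with or without 40 mg/mL human serum albumin. Viability read by AlamarBlue; IC₅₀ = 50% growth inhibition. Ratio compares the IC₅₀ with HSA to the IC₅₀ without.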

[7] = Resistance ratio of IC50 for human H69AR cells overexpressing MRP1 after 72 hrs s to IC50 for human H69 cells after 72 hrs
PC-3 = assay: Cytotoxicity against human PC3 cells after 72 hrs by alamar blue assay; format: functional, cell-based; settings: PC-3, 72 h; method in brief: as §1
NCI-H460 [8] = assay: Antitumor activity against human H460 cells xenografted in nu/nu mouse assessed as tumor growth inhibition at 30 mg/kg, po QD for 5 days followed by 2days without treatment for 2 weeks; format: functional; set-up: scale not given: the % may be the effect or the level left
Method in brief: (§5)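 Female nude (nu/nu) mice (males for prostate model) implanted sc in the flank with tumor cells (1 × 10⁶ for H460). Dosing began at 100-150 mm³, 10 mice/group. Oral gavage in 5% DMSO/5% Tween 80/1% CMC in water, 5 days on/2 off per cycle, 2 or 4 cycles. Volume = length×width²/2, measured twice weekly. TGI = (1 − ΔT/ΔC)×100; TGD = extra days to reach 500 mm³ versus control.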

[9] = Ratio of drug level in brain to plasma in CD-1 mouse at 50 mg/kg, ip; format: ADME, organism-based; set-up: dose 50 mg/kg, route intraperitoneal; method in brief: as §3
[10] = Tmax in CD-1 mouse brain at 50 mg/kg, ip by LC/MS/MS analysis; format: ADME, organism-based; set-up: dose 50 mg/kg, route intraperitoneal; method in brief: as §3
[11] = Half life in CD-1 mouse plasma at 50 mg/kg, ip by LC/MS/MS analysis; format: ADME, organism-based; set-up: dose 50 mg/kg, route intraperitoneal; method in brief: as §3
[12] = AUC in CD-1 mouse brain at 50 mg/kg, ip by LC/MS/MS analysis; format: ADME, organism-based; set-up: dose 50 mg/kg, route intraperitoneal; method in brief: as §3
[13] = Ratio of IC90 for mouse bone marrow cell to IC90 for human bone marrow cell; format: ADME, cell-based; settings: bone marrow cells; method in brief: as §2
[14] = Half life in CD-1 mouse brain at 50 mg/kg, ip by LC/MS/MS analysis; format: ADME, organism-based; set-up: dose 50 mg/kg, route intraperitoneal; method in brief: as §3
[15] = Resistance ratio of IC50 for human MES-SA/Dx5 cells overexpressing MDR1 after 72 hrs to IC50 for human MESSA cells after 72 hrs; format: functional
Method in brief: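 Cytotoxicity compared in MDR1-overexpressing lines and their parental wild-type lines. 72 h exposure at 37 °C, viability by AlamarBlue, IC₅₀ at 50% growth inhibition. Resistance ratio = IC₅₀ in overexpressing line / IC₅₀ in parental line.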

A-375 = assay: Cytotoxicity against human A375 cells after 72 hrs by alamar blue assay; format: functional, cell-based; settings: A-375, 72 h; method in brief: as §1
[16] = Tmax in CD-1 mouse plasma at 50 mg/kg, ip by LC/MS/MS analysis; format: ADME, organism-based; set-up: dose 50 mg/kg, route intraperitoneal; method in brief: as §3
HT-29 = assay: Cytotoxicity against human HT-29 cells after 72 hrs by alamar blue assay; format: functional, cell-based; settings: HT-29, 72 h; method in brief: as §1
[17] = Cytotoxicity against mouse bone marrow cell by CFU-GM assay; format: cell-based
Method in brief: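 CFU-GM colony assay on normal human bone marrow (thawed) or mouse femoral marrow (freshly extracted). Human colonies scored after 16-18 days. IC₅₀ taken from triplicate assays.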

[18] = Cytotoxicity against human MESSA cells after 72 hrs by alamar blue assay; format: functional, cell-based; settings: MES-SA; method in brief: as §1
H69AR = assay: Cytotoxicity against human H69AR cells overexpressing MRP1 after 72 hrs by alamar blue assay
NCI-H460 [19] = assay: Antitumor activity against human H460 cells xenografted in nu/nu mouse assessed as tumor growth delay at 30 mg/kg, po QD for 5 days followed by 2days without treatment for 2 weeks; format: functional; method in brief: as §5
NCI-H69 = assay: Cytotoxicity against human H69 cells after 72 hrs by alamar blue assay; format: functional, cell-based; settings: NCI-H69, 72 h; method in brief: as §1
[20] = AUC in CD-1 mouse plasma at 50 mg/kg, ip by LC/MS/MS analysis; format: ADME, organism-based; set-up: dose 50 mg/kg, route intraperitoneal; method in brief: as §3
[21] = Cytotoxicity against human bone marrow cell by CFU-GM assay; format: cell-based
LNCaP = assay: Cytotoxicity against human LNCAP cells after 72 hrs by alamar blue assay; format: functional, cell-based; method in brief: as §1
NCI-H460 [22] = assay: Cytotoxicity against human H460 cells after 72 hrs by alamar blue assay in presence of 40 mg/ml HSA; format: functional, cell-based; settings: NCI-H460, 72 h; method in brief: as §4

CC[C@@]1(O)C(=O)OCc2c1c([N+](=O)[O-])c1n(c2=O)Cc2cc3ccccc3nc2-1
pIC50 (NCI-H460 [1]; Homo sapiens, NCI-H460, 72 h): 5.52

CC[C@@]1(O)C(=O)OCc2c1c(N)c1n(c2=O)Cc2cc3ccccc3nc2-1
pIC50 (NCI-H460 [1]; Homo sapiens, NCI-H460, 72 h): 7.74
pIC50 (NCI-H460 [1]; nci-h460): 7.64
selectivity ratio [2]: 6
pIC50 (Malme-3M): 6.11
pIC50 (SK-MEL-2): 6.77
pIC50 [3]: 7.22
Cmax [4]: 600 ng/mL
pIC50 (DU-145): 6.11
pIC50 (IGROV-1): 6.92
Cmax [5]: 600 ng/mL
Activity (Mus musculus): 4%
Ratio (NCI-H460 [6]): 5
Ratio [7]: 1
pIC50 (PC-3): 7.37
Activity (NCI-H460 [8]): 79%
Kp [9]: 101
Tmax [10]: 0.5 h
half-life [11]: 4.17 h
AUC [12]: 1670 ng·h/mL
selectivity ratio [13]: 4
half-life [14]: 3.5 h
Ratio [15]: 1
pIC50 (A-375): 7.66
Tmax [16]: 0.5 h
pIC50 (HT-29): 6.64
pIC50 [17]: 8.00
pIC50 [18]: 7.24
pIC50 (H69AR): 7.04
Time (NCI-H460 [19]): 15 days
pIC50 (NCI-H69): 7.04
AUC [20]: 1500 ng·h/mL
pIC50 ([21]; Homo sapiens, Bone marrow cell): 6.15
IC90 ([21]; human, bone marrow cells): 4800 nM
pIC50 (LNCaP): 6.96
pIC50 (NCI-H460 [22]): 6.92

CCc1c2c(nc3ccccc13)-c1c([N+](=O)[O-])c3c(c(=O)n1C2)COC(=O)[C@]3(O)CC
pIC50 (NCI-H460 [1]; Homo sapiens, NCI-H460, 72 h): 5.34

CC[C@@]1(O)C(=O)Nc2c1c(CO)c(=O)n1c2-c2nc3ccccc3cc2C1
pIC50 (NCI-H460 [1]; Homo sapiens, NCI-H460, 72 h): 5.11
